Shown are actives, neighbours in structure and some others; about 4.6% of the full set was active somewhere.
MDM2 E3 inh: MDM2-luciferase reporter signal enhancers, primary screen, MDM2 E3 ligase inhibitor project, cell-based, luminescence, 1536-well. signal enhancement, % at 5 µM. E3 ubiquitin-protein ligase Mdm2 (Homo sapiens), Q00987. actives 0.11% (n = 210,000). cell-based MDM2 ubiquitination luciferase reporter, 2 h; 0 = plate control, 100 = twice control, blank-subtracted;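 active = signal enhancement of 30% or more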;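 note: luminescence tracks abundance of the self-degrading MDM2-luciferase fusion protein; higher signal means inhibition of MDM2 E3 ligase activity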
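Buffer or medium: Cells held in DMEM | Assay system: Stable mammalian line carrying autodegrading MDM2–luciferase fusion reporter | Quantity: 2000 cells/well | Times: 4 h settle plus 2 h compound, 37 °C | Doses: One concentration, 5 µM, with 0.2% DMSO | Technique: Luminescence with SteadyLite reagent, 15 min at room temperature | Benchmarks: Plate controls and plate blanks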
NF-kB expr up: activators of NF-kB expression in neurons, primary screen, cell-based, HTS. human neuronal cells, NF-kB reporter expression; stronger effect = higher value. fold change at 12.5 µM. actives 1.6% (n = 190,000); in the data active = fold change above about 3.3
p97 ATPase inh: inhibitors of human p97 ATPase, primary screen, biochemical; actives 0.42% (n = 220,000); recombinant p97 ATPase, Kinase-Glo ATP luminescence, 3 h; AID 1481, 2009; Transitional endoplasmic reticulum ATPase (Homo sapiens), P55072; inhibition, % at 8 µM; in the data active = inhibition above about 15%;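 note: 0% = DMSO vehicle and 100% = wells lacking enzyme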
Wee1 degr inh: Wee1 degradation inhibitors, primary screen, cell-based, HeLa, Wee1K328M-luciferase, luminescence; Wee1-like protein kinase (Homo sapiens), P30291; HeLa Luc-Wee1K328M stability; 100% = proteasome inhibitor MG132 effect; reporter increase, % at 5 µM; actives 1.2% (n = 220,000);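 active = activation above the mean of all tested compounds plus 3 SD, set per screening run, cut at about 8.8% in these data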;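 note: cells exposed to compound for 20 h before luminescence read; 0% = DMSO alone and 100% = MG132 at 30 µM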
Target sequence (P30291 whole entry K328M): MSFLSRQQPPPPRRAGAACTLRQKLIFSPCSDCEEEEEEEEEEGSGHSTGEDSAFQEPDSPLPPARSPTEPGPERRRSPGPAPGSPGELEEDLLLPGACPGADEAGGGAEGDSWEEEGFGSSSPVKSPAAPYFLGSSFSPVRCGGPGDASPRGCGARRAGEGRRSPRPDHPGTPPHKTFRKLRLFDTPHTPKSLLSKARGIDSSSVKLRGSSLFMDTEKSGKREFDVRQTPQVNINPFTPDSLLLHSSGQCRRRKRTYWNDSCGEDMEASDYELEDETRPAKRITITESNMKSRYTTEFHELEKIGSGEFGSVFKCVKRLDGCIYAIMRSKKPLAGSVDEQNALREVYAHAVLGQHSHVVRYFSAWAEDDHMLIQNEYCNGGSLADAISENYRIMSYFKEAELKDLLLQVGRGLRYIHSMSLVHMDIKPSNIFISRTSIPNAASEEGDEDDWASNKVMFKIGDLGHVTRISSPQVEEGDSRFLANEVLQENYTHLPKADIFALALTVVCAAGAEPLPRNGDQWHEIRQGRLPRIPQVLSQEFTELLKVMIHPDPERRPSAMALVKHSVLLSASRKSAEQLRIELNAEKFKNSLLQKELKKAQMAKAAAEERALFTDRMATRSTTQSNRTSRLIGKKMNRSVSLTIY
APP 5'UTR act: activators of APP 5'UTR luciferase reporter, primary screen, SH-SY5Y cells. SH-SY5Y APP 5'UTR luciferase reporter, luminescence; zero percent = DMSO vehicle wells. activation, % at 2 µM. actives 1% (n = 190,000);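 active = activation above a set limit, based on mean plus 3 SD of controls, cut at about 140% in these data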
STAT1 activator: STAT1 signaling activators, primary screen, cell-based, HTS, luciferase reporter | NIH 3T3 STAT1-luciferase reporter, IFN-gamma, luminescence; 100% = IFN-gamma alone, no compound | activation (% of control), % at 5.5 µM | actives 2.6% (n = 200,000);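 active = activation above the screen-wide mean activation plus 3 SD, cut at about 130% in these data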;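 note: raw ratio to IFN-gamma control signal so 100% means no change and 0% no light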
* hit, by the source's call; / = no result given.

SMILES | MDM2 E3 inh | NF-kB expr up | p97 ATPase inh | Wee1 degr inh | APP 5'UTR act | STAT1 activator
CCc1cc(=O)oc2cc(C)cc(OCC(C)=O)c12 | -9 | / | -2 | 11* | / | /
O=C(Nc1ccc(Cl)cc1F)c1ccccc1Br | -2 | 5.7* | -3 | -1 | 120 | 148*
CCn1c(CNc2ccc(OC)cc2)nnc1SCC(=O)N1CCCc2ccccc21 | -10 | 1.1 | -12 | 2 | 3 | 101
O=C(Oc1ccc(-c2ccccc2)cc1)N1CCCCC1 | -16 | 7* | 1 | 1 | 5 | 130*
O=C(O)/C=C/c1ccc2ccccc2n1 | 10 | 1.2 | 0 | -1 | 2 | 94
O=C(COc1ccccc1[N+](=O)[O-])Nc1ccc(Br)cc1 | 4 | / | -3 | -2 | / | /
O=C(c1ccc2ccccc2c1)N1CCN(c2ccc(O)cc2)CC1 | 5 | 4.1* | 3 | -1 | 21 | 99
Cc1ccc(C2C(C#N)=C(N)OC3=C2C(=O)CC(C)(C)C3)s1 (stereo not drawn) | / | / | 3 | 6 | / | /
CCCSc1nc2c3c(sc2c(=O)[nH]1)CC(C)(CC)OC3 (stereo not drawn) | / | / | 5 | -2 | 10 | 108
CC(=O)Nc1ccc(-c2cn3cc(C)ccc3n2)cc1 | -21 | 5.9* | 3 | 0 | 149* | 130*
CC[n+]1c(C)cc2c(sc3ccccc32)c1C | -6 | 1.1 | -1 | -2 | -4 | 86
C/C(=N\N1C(=O)c2ccccc2NC1c1ccco1)c1ccccc1O (stereo not drawn) | -30 | 6.6* | 2 | 0 | 56 | 117
Cc1ccc(NC(=O)CN2CCN(CCN=CC3=C(O)CC(c4ccc(C)cc4)CC3=O)CC2)cc1 (stereo not drawn) | -1 | 1.1 | 1 | 1 | 13 | 99
Cc1ccc(-c2nc3ccccc3nc2NN)cc1 | -30 | / | -9 | 2 | / | /
O=C(COC(=O)CCSc1ccccc1)NCc1ccccc1 | -17 | 1.2 | -5 | 1 | 10 | 103
O=C1C2C3C=CC(C2C(=O)N1c1ccc(O)cc1)C1C2C(=O)N(c4ccc(O)cc4)C(=O)C2C31 (stereo not drawn) | / | / | 2 | 0 | / | /
CC(C)C(=O)NC(=S)Nc1ccccc1N1CCN(C(=O)c2ccccc2)CC1 | -24 | 1 | 5 | 10* | -16 | 100
Cc1cc(C(=O)CSc2nnc(N)s2)c(C)n1Cc1ccco1 | -55 | 4.1* | -7 | 4 | 235* | 85
COC(=O)c1cn(NC(=O)C2CCC(C)CC2)c(=O)c2ccccc12 (stereo not drawn) | -6 | 1 | -9 | -4 | 15 | 100
CC(C)n1c(=S)[nH]c2ccccc2c1=O | -6 | 0.9 | 3 | 0 | -4 | 96
CCOc1cccc2c1OC(c1cc(OC)c(OC)c(OC)c1)N1N=C(c3ccc(C)o3)CC21 (stereo not drawn) | -9 | 0.82 | -3 | 2 | 137* | 89
CCOC(=O)CNC(=O)c1ccc(Cl)s1 | -2 | 1.1 | 5 | 0 | 15 | 102
Nc1ccc(Oc2ccc(Br)cc2)cc1 | / | 3.5* | 5 | 6 | -12 | 100
CCCn1c(-c2ccc(OC)cc2)nc2ccccc21 | -3 | 0.77 | 0 | 2 | 16 | 92
CC(C)c1nc2oc3c(N(C)CCO)ncnc3c2c2c1CCC2 | -14 | / | -1 | -1 | / | /
SMILES | MDM2 E3 inh | NF-kB expr up | p97 ATPase inh | Wee1 degr inh | APP 5'UTR act | STAT1 activator
Cc1ccc2nc(-c3ccc(NC(=O)CSc4nccc(=O)[nH]4)cc3)sc2c1 | -19 | 1.9 | -2 | 3 | 144* | 134*
S=C(Nc1ccccc1)c1nc2ccccc2s1 | / | 2.4 | 3 | 4 | 101 | 138*
CCN(CC)C(=O)N1CCc2ccccc2C1CN1C(=O)c2ccccc2C1=O (stereo not drawn) | / | / | -4 | 5 | -1 | 94
CCCNC(=O)C(=O)Nc1ccc(N(C)C)cc1 | -7 | 1.9 | 10 | 1 | 32 | 137*
O=C(CSc1nnc(NC(=O)c2ccc(S(=O)(=O)N3CCOCC3)cc2)s1)Nc1ccccc1C(F)(F)F | 11 | 0.8 | 5 | -1 | -5 | 101
Nc1ccc2oc(-c3cccc(Br)c3)nc2c1 | -19 | 3 | 2 | 0 | 17 | 146*
O=C(Nc1ccccc1)Nc1ccccc1-n1ccnc1 | -5 | 1.2 | 3 | 1 | 2 | 100
Cc1ccc(-c2nnn(CC(=O)N(CC3CCCO3)C(C(=O)NC3CCCC3)c3ccc(O)cc3)n2)o1 (stereo not drawn) | -13 | 1 | 4 | 10* | 6 | 105
CC(Sc1ccccc1)C(=O)NN=C1CCCCCCC1 (stereo not drawn) | -20 | 1.2 | -3 | -3 | 24 | 97
CCOC(=O)C1(Cc2ccc(OC)cc2)CCN(C(=O)CCn2ccc(C)n2)CC1 | -7 | / | 1 | 8.8* | 7 | 109
Cc1ccccc1NC(=O)c1sc2nc3c(c(-c4ccco4)c2c1N)CCCC3 | -11 | 0.61 | 0 | 3 | / | 110
Cc1ccc(S(=O)(=O)N2CCN(C(C)CC(=O)O)CC2)cc1 (stereo not drawn) | -9 | 1 | 13 | -2 | -14 | 105
COc1ccc(NC(=O)Nc2ccc3nccnc3c2)cc1 | 0 | 1.7 | 5 | 0 | 97 | 130*
Cc1ccc(NC(=O)c2ccc(Cl)nc2)cc1 | 6 | 2.2 | -4 | 1 | -3 | 131*
Cc1cc(C)cc(C(=O)NCC(=O)OCC(=O)NCC(F)(F)F)c1 | -7 | 0.99 | 4 | -2 | -2 | 100
O=C(Nc1ccc2c(c1)OCO2)c1cccs1 | -19 | 3.4* | -4 | 0 | 62 | 122
CC(=O)Nc1nc(=O)c2ccccc2s1 | -10 | 1 | 2 | 7 | 3 | 96
O=c1nc(Nc2ccc(OCc3ccccc3)cc2)sc2ncccc12 | -10 | 1.7 | 4 | -3 | -14 | 124
CC(=O)N1CCC(=NNc2nc3ccccc3s2)CC1 | -17 | 2.1 | -4 | -1 | 108 | 136*
CCOc1cc(CNc2ccc(N(C)C)cc2)cc(Br)c1OCC(=O)NC(C)(C)C | 1 | 0.44 | -5 | -2 | 105 | 145*
CCc1ccc(NC(=O)Nc2cccs2)cc1 | -12 | 3.8* | -3 | 6 | 6 | 134*
Cc1cc(N2CCC(C)CC2)nc2cccc(O)c12 | -4 | 4.5* | 6 | -2 | 39 | 102

Screening data: PubChem, several laboratories
